High-throughput results as filed in PubChem BioAssay.
The list is not random: actives were taken first. Their share in the collection is about 2.4%.
S1P4 ag: activates the human S1P4 receptor; S1P4-expressing cell line, agonist reporter assay; O95977; 220,000 tested, 0.35% active; activation, % at 4.98 µM; in the data active means activation above about 11%;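 further: 0% = DMSO vehicle and 100% = reference agonist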
NPY2 pot ag: potentiates or activates human NPY-Y2 receptor; P49146; cells expressing NPY-Y2, potentiator/agonist read-out; activation, % at 3.6 µM; 220,000 tested, 0.45% active; AID 1359; in the data active means activation above about 27%;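 further: cells stimulated with NPY near EC25 plus isoproterenol at EC100; 0% = vehicle plus submaximal agonist and 100% = vehicle plus saturating agonist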
S1P4 antagonist: human S1P4 receptor antagonism; O95977; S1P4-expressing cells, antagonist mode, reporter read-out; inhibition, % at 4.98 µM; 220,000 tested, 0.26% active; AID 1510; in the data active means inhibition above about 29%;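 further: 0% = wells stimulated with agonist and 100% = vehicle wells without agonist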
NPY-Y2 antag: blocks the human neuropeptide Y Y2 receptor; 140,000 tested, 0.99% active; NPY-Y2 expressing cells, antagonist mode; inhibition, % at 2.7 µM; P49146;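 further: 0% = vehicle with agonist challenge and 100% = reference antagonist with challenge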
NPY1 pot ag: potentiates or activates human NPY-Y1 receptor; NPY-Y1 expressing cells, potentiator/agonist activation; activation, % at 3.6 µM; 220,000 tested, 0.37% active; in the data active means activation above about 33%, passing the limit was not always enough;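 further: cells stimulated with NPY at EC10 then isoproterenol at EC100; 0% = low agonist plus stimulus and 100% = saturating agonist plus stimulus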
Target sequence (P25929 whole entry, looked up): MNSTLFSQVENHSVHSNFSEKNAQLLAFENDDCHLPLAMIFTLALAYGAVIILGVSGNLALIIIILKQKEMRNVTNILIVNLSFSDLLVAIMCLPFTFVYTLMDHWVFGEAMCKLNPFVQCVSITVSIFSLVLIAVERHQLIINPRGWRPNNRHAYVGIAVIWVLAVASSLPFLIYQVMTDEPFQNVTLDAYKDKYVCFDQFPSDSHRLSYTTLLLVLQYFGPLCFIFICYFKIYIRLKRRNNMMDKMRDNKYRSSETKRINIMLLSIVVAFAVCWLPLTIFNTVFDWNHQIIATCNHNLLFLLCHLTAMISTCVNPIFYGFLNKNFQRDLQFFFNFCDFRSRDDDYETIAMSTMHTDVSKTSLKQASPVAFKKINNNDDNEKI
NPY-Y1 antag: NPY-Y1 (human) receptor antagonism | HEK293-CNG Y1 cells, membrane potential fluorescence; NPY at EC95, then isoproterenol | inhibition, % at 3.6 µM | 200,000 tested, 1% active;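 active means inhibition above the campaign mean inhibition of all tested compounds plus 3 SD, cut at about 20% in these data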;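 further: 0% = DMSO wells given NPY plus isoproterenol and 100% = isoproterenol alone without NPY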
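Material: HEK293 cells with Y1 receptor plus CNG channel; times: compound incubation 1 h at room temperature, readout 45 min post-stimulation; signal: fluorescence, membrane potential probe; read-out basis: fluorescence ratio normalized to % inhibition between controls; benchmarks: full-block control isoproterenol-only wells, zero-block control NPY plus isoproterenol wells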
NPY-Y1 ant conf: confirmation of human neuropeptide Y receptor Y1 antagonists. 1,200 tested, 21% active. inhibition, % at 3.6 µM. shares compounds with NPY-Y1 antag. HEK293-CNG NPY-Y1, membrane potential fluorescence, cAMP; NPY challenge against isoproterenol-raised cAMP; in the data active means inhibition above about 20%;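 further: 0% = vehicle with agonist plus stimulus and 100% = stimulus alone without agonist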
NPY2 antag ctr: counter-screen for NPY-Y1 antagonists: human NPY-Y2 antagonism; shares compounds with NPY-Y1 antag; HEK293 NPY-Y2 CNG membrane potential fluorescence; cells given NPY, then isoproterenol; inhibition, % at 3.6 µM; 1,200 tested, 28% active; AID 1255;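 further: 0% = DMSO with agonist challenge and 100% = reference antagonist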
The depositor's hits bear a star. Unless noted, no stated cut-off is given here; in the data, active means inhibition above about 17%; inactive means the rest.

Results for CCCCOC(=O)c1cc(=O)[nH]c2ccc(C)cc12 ?
S1P4 ag: -1; NPY2 pot ag: 3; S1P4 antagonist: 15; NPY1 pot ag: -5; NPY-Y1 antag: 22*; NPY-Y1 ant conf: 10; NPY2 antag ctr: 8

How did Cc1ccc(-c2nnc(N3CCC(C)CC3)c3ccccc23)cc1 do in these assays?
S1P4 ag: 0; NPY2 pot ag: -3; S1P4 antagonist: -8; NPY1 pot ag: -3; NPY-Y1 antag: 29*; NPY-Y1 ant conf: 12; NPY2 antag ctr: 7

Results for O=C(Nc1ccc2nc(-c3ccc(Br)o3)[nH]c2c1)c1cccs1 ?
S1P4 ag: 0; NPY2 pot ag: -19; S1P4 antagonist: -13; NPY-Y2 antag: 6; NPY1 pot ag: -14; NPY-Y1 antag: 21*; NPY-Y1 ant conf: 2; NPY2 antag ctr: 8

How did Cn1c(=O)cc(N)n(Cc2ccccc2)c1=O do in these assays?
S1P4 ag: 0; NPY2 pot ag: 1; S1P4 antagonist: 1; NPY-Y2 antag: 1; NPY1 pot ag: -12; NPY-Y1 antag: -1

How did Cc1cc(SCC(=O)c2cccs2)nc2c(C)cccc12 do in these assays?
S1P4 ag: 2; NPY2 pot ag: -24; S1P4 antagonist: 3; NPY-Y2 antag: 12; NPY1 pot ag: -19; NPY-Y1 antag: 22*; NPY-Y1 ant conf: 4; NPY2 antag ctr: 8

How did COc1cc(-c2noc(-c3ccccc3C(=O)NCc3ccco3)n2)cc(OC)c1OC do in these assays?
S1P4 ag: -1; NPY2 pot ag: -7; S1P4 antagonist: 6; NPY-Y2 antag: 3; NPY1 pot ag: -25; NPY-Y1 antag: 25*; NPY-Y1 ant conf: 6; NPY2 antag ctr: 5

How did CCc1cccc(NC(=O)c2ccc(CNc3c(N4CCCC4)c(=O)c3=O)cc2)c1 do in these assays?
S1P4 ag: 2; NPY2 pot ag: -27; S1P4 antagonist: -5; NPY1 pot ag: 5

What do the screens show for `CCCCOc1ccc(C2(C(=O)O)CCCC2)cc1`?
S1P4 ag: 1; NPY2 pot ag: -23; S1P4 antagonist: -7; NPY-Y2 antag: 6; NPY1 pot ag: -27; NPY-Y1 antag: 11

Results for Cc1nc(SCC(=O)NCc2ccc3c(c2)OCO3)c(C#N)c2c1CCCC2 ?
S1P4 ag: 4; NPY2 pot ag: 1; S1P4 antagonist: -7; NPY-Y2 antag: 13; NPY1 pot ag: -26; NPY-Y1 antag: 21*; NPY-Y1 ant conf: 4; NPY2 antag ctr: 10

Results for CCOC(=O)C1C(=O)N(C(=O)c2ccc(OC)cc2)CC1c1ccccc1 (centres undefined) ?
S1P4 ag: 0; NPY2 pot ag: 9; S1P4 antagonist: 1; NPY-Y2 antag: 1; NPY1 pot ag: -7; NPY-Y1 antag: -3

Results for CCN(CC)CCN(Cc1cc2cc(C)ccc2[nH]c1=O)C(=S)NCc1ccco1 ?
S1P4 ag: -2; NPY2 pot ag: -10; S1P4 antagonist: -21; NPY-Y2 antag: 6; NPY1 pot ag: -41; NPY-Y1 antag: 8

How did CCCCCc1ccc(OCCOCCn2c[n+](C)c3ccccc32)c(CCCCC)c1 do in these assays?
S1P4 ag: 1; NPY2 pot ag: -4; S1P4 antagonist: -26; NPY1 pot ag: -38; NPY-Y1 antag: 35*; NPY-Y1 ant conf: 42*; NPY2 antag ctr: 23*

Results for CCOc1ccc(C2=Nn3c(nnc3-c3ccccc3OC)SC2)cc1 ?
S1P4 ag: 1; NPY2 pot ag: -31; S1P4 antagonist: 25; NPY-Y2 antag: 6; NPY1 pot ag: -23; NPY-Y1 antag: 26*; NPY-Y1 ant conf: 7; NPY2 antag ctr: 27*

What do the screens show for `CCN(Cc1cc(=O)n2ccsc2n1)Cc1nc2cc(OC)c(OC)cc2c(=O)[nH]1`?
S1P4 ag: -1; NPY2 pot ag: 8; S1P4 antagonist: 5; NPY1 pot ag: -6
